High-throughput results from PubChem BioAssay.
MEKK3 PB1 HTS – modulators (inhibitors or enhancers) of MEK5 binding to human MEKK3 PB1 domain; Q99759; bead-based flow cytometry, Alexa488-MEK5 binding to MEKK3; actives lie on both sides; 0 = blocked by unlabeled MEK5, 100 = vehicle; actives 1.4% (n = 290,000); binding response (% of control), % at 10 µM;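 active means binding response more than 3 SD above or below the average of its plate-row segment, actives on both sides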;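 further: Alexa488 bead fluorescence after subtracting the streptavidin-only scavenger bead signal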
ABCB1 block – blocks JC-1 efflux by human ABCB1 transporter; CCRF-Adr cells, flow cytometry; inhibition, % at 6.6 µM; actives 0.067% (n = 190,000); AID 1326; in the data active means inhibition above about 40%;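 further: higher value means more JC-1 retained so stronger ABCB1 efflux block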
MEKK2wt PB1 HTS – raises or lowers MEK5 binding to wildtype human MEKK2 PB1 domain; Q9Y2U5; bead flow cytometry, Alexa488-MEK5 binding to MEKK2 WT; actives lie on both sides; binding response (% of control), % at 10 µM; actives 1.1% (n = 290,000); AID 1531; in the data active means binding response below about 67% or above about 130%
WT yeast gro inh – growth inhibition of WT yeast, mitochondrial fusion screen. mitochondrial fusion phenotypic screen, WT strain. inhibition, % at 10 µM. actives 2.1% (n = 190,000); in the data active means inhibition above about 58%; tested in S. cerevisiae
MEKK2 mut-MEK5 – signal of MEK5 binding to mutant human MEKK2 PB1 domain; bead flow cytometry, Alexa488-MEK5 binding to MEKK2 mutant; percent response, % at 10 µM; actives 0.35% (n = 290,000); in the data active means percent response above about 24%, passing the limit was not always enough
ABCG2 block – human ABCG2 inhibition, ABCB1 as counter-screen; Q9UNQ0; IgMXP3 cells, JC-1 efflux, flow cytometry; inhibition, % at 6.6 µM; actives 0.1% (n = 190,000);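 active means inhibition above 80%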
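Times: 10 min at 25 °C | Test system: Two drug-resistant human cell lines, ABCG2 and ABCB1 | Quantity: 3 million cells/mL final, two lines in 1:1 ratio | Signal: Flow cytometry, 530 nm JC-1 signal | Dosing: Compound at 6.6 µM | Controls: Nicardipine and DMSO wells | Reagent: JC-1 as fluorescent efflux pump substrate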
Hits are given with their value; - = inactive; . = no result shown. Shown are actives, neighbours in structure and some others; about 3.5% of the full set was active somewhere.

SMILES	MEKK3 PB1 HTS	ABCB1 block	MEKK2wt PB1 HTS	WT yeast gro inh	MEKK2 mut-MEK5	ABCG2 block
O=S(=O)(Cc1ccccc1)Oc1ccccc1	-	.	-	.	-	.
O=C(Nc1cccc(S(=O)(=O)Nc2ccccc2Cl)c1)c1ccc(Cl)nc1	-	-	-	-	-	-
O=C(NC(=S)NC1CCCc2ccccc21)c1ccco1 (configuration not stated)	-	-	-	73	-	-
CC(C)N(C(=S)Nc1cccc(C(F)(F)F)c1)C(C)c1ccccn1 (configuration not stated)	-	-	-	74.0	-	-
Cc1ccccc1-c1ccc(C(=O)Nc2cccc(F)c2)o1	-	-	-	58	-	-
COc1cc(/C=C2/SC(=S)N(Cc3ccccc3)C2=O)ccc1OCC(=O)O	-	.	-	.	-	.
OCc1ccccc1OCCCOc1cccc2cccnc12	-	.	-	.	-	.
CC(C)C(c1nnnn1C(C)(C)C)N1CCC(Cc2ccccc2)CC1 (configuration not stated)	-	-	-	72.6	-	-
Cc1cc(C(=O)NCCCn2ccnc2)sc1-c1ccccc1	-	-	-	-	-	-
S=C(NNc1ccc2ccccc2c1)NC1CCCCC1	-	-	-	78	-	-
CC(C)NC(=O)C1CCN(C2CCN(Cc3ccc4cccc(F)c4n3)CC2)CC1	-	-	-	-	-	-
Cc1cccc(C)c1NC(=S)NC1CCCCC1	-	-	-	70	-	-
CCN1C(c2ccccc2)C(C)C(=O)C(C)C1c1ccccc1 (configuration not stated)	-	-	-	81	-	-
CCN(CC)c1ccc(/C=N/N(c2ccccc2)c2ccccc2)c(O)c1	-	-	-	-	-	-
c1ccc(-c2cc(N3CCOCC3)nc3ccccc23)cc1	-	-	-	-	-	-
Cc1ccc(Nc2cc(C)nn2-c2nc(C)cc(=O)[nH]2)cc1	-	-	-	-	-	-
COc1ccc(Cl)cc1CN1CCN(c2nc(C)cc(C)c2C#N)CC1	-	-	-	-	-	-
Cc1ccc(C(=O)NC(=O)OCCn2c(C)cnc2[N+](=O)[O-])cc1	-	-	-	-	-	-
CC1CCN(C(=O)C(C)Sc2nc(-c3ccccc3)cc(C(F)(F)F)n2)CC1 (configuration not stated)	-	-	-	-	-	-
C=CCN(c1ccccc1)S(=O)(=O)c1cccc(C(=O)N2CC(C)CC(C)C2)c1 (configuration not stated)	-	.	-	.	-	.
N#Cc1ccc(-c2cccnc2)nc1SCc1ccc(Cl)c(Cl)c1	-	-	-	75	-	-
CCOC(=O)c1c(C)[nH]c(C2=NNC(=Nc3ccccc3)SC2)c1C	-	-	-	65	-	-
Cc1ccc(N2CCN(C(=O)c3cn(CC4CCCCC4)nn3)C(C)C2)cc1 (configuration not stated)	-	.	-	.	-	.
CCCOc1ccc(N2C(=O)CC(NCc3ccc(S(N)(=O)=O)cc3)C2=O)cc1 (configuration not stated)	-	-	-	-	-	-
CC(=O)/C(C#N)=C1\NC(=O)C(Cc2cc(Cl)ccc2Cl)S1 (configuration not stated)	-	.	-	.	-	.
SMILES	MEKK3 PB1 HTS	ABCB1 block	MEKK2wt PB1 HTS	WT yeast gro inh	MEKK2 mut-MEK5	ABCG2 block
CCOC(=O)c1c(C)n(-c2ccc(C)cc2)c2ccc(OCC(O)CNCC3CCCO3)cc12 (configuration not stated)	-	-	-	72.1	-	-
CN(C(=O)/C(N=Nc1cccc(C(F)(F)F)c1)=C(\O)C(F)(F)F)c1ccccc1	-	-	-	70	-	-
O=C(CNC(=S)NC(=O)c1ccccc1Br)c1ccccc1	-	-	-	-	-	-
CC(=O)N(C)c1ccc(OCC(O)Cn2c3ccc(Cl)cc3c3cc(Cl)ccc32)cc1 (configuration not stated)	-	-	-	77	-	-
O=C1CCC(/C=C/c2ccccc2)=NN1Cc1ccccc1	-	-	-	-	-	-
CC1(c2nnc(-c3ccc(Cl)cc3)o2)CC(c2cccnc2)=NO1 (configuration not stated)	-	.	-	.	-	.
CCOC(=O)C1=C(C)NC(C)=C(C(=O)OC)C1c1cccc(Cl)c1Cl (configuration not stated)	-	-	-	64	-	-
CCOc1cccc2sc(N(CCCN(C)C)C(=O)c3ccc(S(=O)(=O)N(C)Cc4ccccc4)cc3)nc12	-	.	233	.	62	.
COc1ccc(-c2cc3nc(-c4ccccc4)cc(N4CCC(O)CC4)n3n2)cc1	-	-	-	62	-	-
COc1ccccc1C(C)Nc1nc(-c2cccnc2)nc2ccccc12 (configuration not stated)	-	.	-	.	-	.
O=S(=O)(NCCNc1ncc(C(F)(F)F)cc1Cl)C(F)(F)F	-	-	-	83	-	-
COc1ccc(N(CC(O)Cn2cnc3ccccc32)S(=O)(=O)c2ccc(C)cc2)cc1 (configuration not stated)	-	-	-	-	-	-
CCNc1c2c3c(cccc3n(C)c1=O)C(=O)c1ccccc1-2	-	-	-	-	-	-
C=CCc1cccc(CNc2nc3ccccc3n2C(C)C)c1O	.	-	.	70	.	-
CCOCCCNC(=O)c1cc2c(-c3ccc(Cl)cc3)nn(C)c2s1	-	-	-	-	-	-
Cc1ccc(/C=[N+](\[O-])c2ccc(N(C)C)cc2)c2nsnc12	-	-	-	77	-	-
COc1ccc(F)cc1S(=O)(=O)N1CCN(Cc2ccc3c(c2)OCO3)CC1	-	-	-	-	-	-
CCOC(=O)c1c(C)n(-c2ccc(C)cc2)c2ccc(OCC(O)CNCCCO)cc12 (configuration not stated)	-	-	181.0	-	-	-
CCn1cc(C(=O)N2CCCC(CO)(Cc3ccccc3C)C2)cn1 (configuration not stated)	-	.	-	.	-	.
O=C(Nc1ccc(Cl)cc1Cl)c1ccc(Br)o1	-	.	-	.	-	.
Cc1ccc(C(=O)N2N=C(c3cccc(NS(C)(=O)=O)c3)CC2c2cccs2)cc1 (configuration not stated)	-	.	-	.	-	.
Fc1ccc(CNC(=S)Nc2cccc(Cl)c2)cc1	-	-	-	60.3	-	-
Cc1ccc2oc(=O)c3cc(C(=O)NCCCN4CCCC(C)C4)sc3c2c1 (configuration not stated)	-	.	136.0	.	-	.
CCOc1cccc2sc(N(CCN(CC)CC)C(=O)c3ccc(S(=O)(=O)N4CCCCC4)cc3)nc12	-	-	-	-	-	-
COc1ccc(NC(=O)CN2CCC(NC(=O)C3CCCCC3)CC2)cc1	-	-	-	-	-	-
Cc1cc(C)c2c(c1)/C(=C/C(=O)c1ccc(Br)s1)C(=O)N2	-	-	-	87	-	-
COc1ccc(C(=O)NC(C)c2cnn(-c3ccccn3)c2C)o1 (configuration not stated)	-	.	-	.	-	.
CC(=O)c1ccc(N=Nc2ccc(C)cc2)cc1	-	-	-	-	-	-
